Arbovirus inh: antivirals against arbovirus infection. inhibition, % at 10 µM. arbovirus infection cell-based antiviral screen. AID 1251. actives 0.37% (n = 200,000); in the data active means inhibition above about 30%
CHOP inhibitor: inhibitors of CHOP induction in ER stress response. CHO-K1 CHOP-promoter luciferase, tunicamycin-induced, 15-18 h. inhibition, % at 10 µM. actives 3.8% (n = 220,000). AID 2732;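 active means compounds that reduced the stress-induced luciferase reporter signal by more than about 70% of percent inhibition, limit read from the data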;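 further: 0% = tunicamycin plus vehicle and 100% = wells without tunicamycin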
Wee1 stabilizer: human Wee1 degradation inhibition, primary screen. P30291. HeLa Luc-Wee1K328M stability, luciferase luminescence; 100% = proteasome inhibitor MG132 effect. reporter increase, % at 5 µM. actives 1.2% (n = 220,000). AID 1321;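 active means activation above the mean of all tested compounds plus 3 SD, set per screening run, cut at about 8.8% in these data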;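 further: cells exposed to compound for 20 h before luminescence read; 0% = DMSO alone and 100% = MG132 at 30 µM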
L major viab: inhibitors of Leishmania major promastigote growth; Leishmania major promastigotes, resazurin fluorescence viability; inhibition, % at 10 µM; actives 9% (n = 200,000);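 further: promastigotes grown with compound for 44 hours at 28 °C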
Rad51 HR inh: blocks human Rad51 in homologous recombination; Q06609; hRad51 DNA strand exchange, fluorescence dequenching; inhibition, % at 10 µM; actives 0.085% (n = 200,000); AID 1385;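 active means inhibition above 40% at the single screening dose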;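 further: 0% = DMSO control wells and 100% = blanks with heterologous ssDNA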
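Material: human Rad51–ssDNA filaments; Probe or stimulus: labelled 47-mer dsDNA for strand exchange; Doses: single 10 µM dose; Incubation: 37 °C 15-min filament assembly, 30-min compound preincubation, 15-min exchange; Technique: FRET fluorescence dequenching, excitation 485 nm, emission 520 nm; Measure: Fluorescence-based percent inhibition, control- and blank-normalised; Benchmarks: plate control and blank wells.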
PKD1 inh: inhibitors of human PKD1 kinase; PKD1 kinase fluorescence polarization assay; inhibition, % (test concentration not listed); actives 0.056% (n = 200,000); AID 797
Target sequence (Q15139 whole entry, looked up): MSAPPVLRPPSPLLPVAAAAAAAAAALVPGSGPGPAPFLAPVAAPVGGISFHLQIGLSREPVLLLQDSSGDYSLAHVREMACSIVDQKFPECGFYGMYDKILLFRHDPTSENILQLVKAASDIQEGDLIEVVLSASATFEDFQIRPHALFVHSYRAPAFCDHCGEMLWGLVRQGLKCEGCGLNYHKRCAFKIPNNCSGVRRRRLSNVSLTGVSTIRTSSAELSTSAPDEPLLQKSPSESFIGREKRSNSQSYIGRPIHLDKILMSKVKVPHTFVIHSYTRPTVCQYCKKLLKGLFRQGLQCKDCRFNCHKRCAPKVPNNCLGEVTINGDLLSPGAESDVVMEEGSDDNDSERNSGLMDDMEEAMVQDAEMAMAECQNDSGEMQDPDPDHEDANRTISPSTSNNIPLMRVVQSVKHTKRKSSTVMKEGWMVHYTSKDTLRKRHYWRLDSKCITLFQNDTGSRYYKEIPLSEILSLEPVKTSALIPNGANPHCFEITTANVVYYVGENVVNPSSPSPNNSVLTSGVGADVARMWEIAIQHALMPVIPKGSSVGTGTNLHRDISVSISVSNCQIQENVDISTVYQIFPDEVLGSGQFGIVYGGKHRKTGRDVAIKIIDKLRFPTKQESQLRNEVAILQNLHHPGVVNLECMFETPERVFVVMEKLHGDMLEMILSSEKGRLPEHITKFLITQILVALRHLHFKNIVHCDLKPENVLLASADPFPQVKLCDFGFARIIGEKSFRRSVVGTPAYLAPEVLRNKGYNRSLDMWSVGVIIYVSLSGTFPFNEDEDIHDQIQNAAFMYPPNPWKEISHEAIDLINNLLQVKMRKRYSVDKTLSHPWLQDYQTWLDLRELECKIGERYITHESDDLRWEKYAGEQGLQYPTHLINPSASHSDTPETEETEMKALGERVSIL
An asterisk follows results filed as active. An excerpt weighted towards active compounds, which were near 12% of everything screened. Unless noted, no stated cut-off is given here; in the data, active means inhibition above about 50%; inactive means the rest.

How did CCOc1cc(C2NC(=O)NC(c3ccccc3)=C2C(=O)c2ccccc2)c(Br)cc1OCC(=O)O (stereo unspecified) do in these assays?
Arbovirus inh: -2.4; CHOP inhibitor: -5.0; Wee1 stabilizer: -1.0; L major viab: -7.3; Rad51 HR inh: 3.5; PKD1 inh: -6.5

What do the screens show for `O=C(NCc1ccco1)c1ccc(COc2ccc(Cl)cc2)cc1`?
Arbovirus inh: 3.0; CHOP inhibitor: 34.9; Wee1 stabilizer: 3.4; L major viab: 50.3*; Rad51 HR inh: 0.3; PKD1 inh: -3.1

Results for COc1ccc(/C=N/N2CCOCC2)cc1COc1ccc(Cl)cc1 ?
Arbovirus inh: -1.4; CHOP inhibitor: 47.0; Wee1 stabilizer: 2.0; L major viab: 87.3*; Rad51 HR inh: 8.7; PKD1 inh: -4.4

Results for CCOc1ccc(NC(=O)CN(C)S(=O)(=O)c2ccc3c(c2)CCC(=O)N3)cc1 ?
CHOP inhibitor: 8.7; Wee1 stabilizer: -1.7; Rad51 HR inh: 9.5

What do the screens show for `CC1(C)N=C(c2ccc(Cl)cc2Cl)C(=O)N1`?
Arbovirus inh: -2.9; CHOP inhibitor: 6.0; Wee1 stabilizer: 0.8; L major viab: -5.2; Rad51 HR inh: -0.2; PKD1 inh: -0.2

What do the screens show for `COc1cccc(/C=N/Nc2nc(Nc3ccccc3)nc(-n3nc(C)cc3C)n2)c1O`?
Arbovirus inh: -7.8; CHOP inhibitor: 87.2*; Wee1 stabilizer: 1.7; L major viab: 100.5*; Rad51 HR inh: 4.8; PKD1 inh: 4.3

Results for CC1CC(C)CN(C(=O)c2ccncc2)C1 (stereo unspecified) ?
Arbovirus inh: 7.8; CHOP inhibitor: -7.8; Wee1 stabilizer: -1.9; L major viab: -3.0; Rad51 HR inh: -4.8; PKD1 inh: 4.2

How did CCOC(=O)N/N=C/c1ccc(N(CC)CC)cc1O do in these assays?
Arbovirus inh: -25.9; CHOP inhibitor: -35.0; Wee1 stabilizer: -1.2; L major viab: -11.8; PKD1 inh: -9.6

What do the screens show for `Cc1nn(Cc2ccc(F)cc2)c2sc(C(=O)Nc3nccs3)cc12`?
Arbovirus inh: -9.1; CHOP inhibitor: 92.8*; Wee1 stabilizer: 5.5; L major viab: 49.3; Rad51 HR inh: -2.7; PKD1 inh: -6.2

How did Cc1cc(F)ccc1N1CCC(N2CCN(CCC(C)C)C(CCO)C2)CC1 (stereo unspecified) do in these assays?
Arbovirus inh: -8.7; CHOP inhibitor: 18.1; Wee1 stabilizer: -0.6; L major viab: 94.9*; Rad51 HR inh: -6.3; PKD1 inh: -5.8

Results for Cc1nnc(-c2ccc(N3CCCCCC3)c([N+](=O)[O-])c2)o1 ?
CHOP inhibitor: 1.2; Wee1 stabilizer: -1.0

Results for COc1nc2c(c(-c3cc(Br)cs3)c1C#N)Cc1ccccc1-2 ?
CHOP inhibitor: 22.7; Wee1 stabilizer: 0.4; Rad51 HR inh: 12.6

How did FC(F)(F)c1nnc2ccc(N3CCCC3)nn12 do in these assays?
Arbovirus inh: -3.1; CHOP inhibitor: 43.8; Wee1 stabilizer: 4.7; L major viab: 2.2; Rad51 HR inh: 56.7*; PKD1 inh: -1.3

Results for O=C(CN1CCC(C(=O)c2cccc(Cl)c2)CC1)Nc1ccc(C(=O)O)cc1 ?
Arbovirus inh: -7.6; CHOP inhibitor: 4.0; Wee1 stabilizer: -2.8; L major viab: -8.7; Rad51 HR inh: 4.2; PKD1 inh: 0.1

Results for COc1ccc(C(=O)c2sc3nc(C)cc(-c4cccs4)c3c2N)cc1 ?
Arbovirus inh: 4.2; CHOP inhibitor: 34.7; Wee1 stabilizer: 5.2; L major viab: 72.9*; Rad51 HR inh: -107.7; PKD1 inh: -6.0

How did O=C(O)C1CC=CCC1C(=O)NNc1ccccc1 (stereo unspecified) do in these assays?
Arbovirus inh: -28.4; CHOP inhibitor: 16.8; Wee1 stabilizer: 1.1; L major viab: 6.0; Rad51 HR inh: 12.0; PKD1 inh: -8.1

How did CCCCNC(=S)N/N=C/C1=CCC2CC1C2(C)C (stereo unspecified) do in these assays?
Arbovirus inh: 6.4; CHOP inhibitor: 16.2; Wee1 stabilizer: 8.9*; L major viab: 100.1*; Rad51 HR inh: 2.0; PKD1 inh: -0.1

How did O=C(c1ccc([N+](=O)[O-])s1)N1CCc2ccccc2C1 do in these assays?
Arbovirus inh: -8.2; CHOP inhibitor: -10.8; Wee1 stabilizer: 1.3; L major viab: 94.2*; Rad51 HR inh: -0.4; PKD1 inh: -9.7

Results for COc1ccc(C(C#N)N2N=C(c3ccccc3)CC2c2ccccc2)cc1OC (stereo unspecified) ?
Arbovirus inh: -2.3; CHOP inhibitor: 15.5; Wee1 stabilizer: -2.2; L major viab: 100.2*; Rad51 HR inh: -3.4; PKD1 inh: 9.3

How did O=C(CSc1ncc(-c2ccccc2)n1C1CCCC1)N1CCc2ccccc21 do in these assays?
Arbovirus inh: 1.8; CHOP inhibitor: 74.6*; Wee1 stabilizer: 2.2; L major viab: 50.5*; Rad51 HR inh: -1.0; PKD1 inh: -6.8

How did COC(=O)c1cc2ccccc2oc1=O do in these assays?
Arbovirus inh: -0.7; CHOP inhibitor: 11.1; Wee1 stabilizer: 1.9; L major viab: -4.9; Rad51 HR inh: 0.7; PKD1 inh: -6.2

What do the screens show for `Nc1cccc(S(=O)(=O)Nc2ccccc2)c1`?
Arbovirus inh: 3.2; CHOP inhibitor: -3.8; Wee1 stabilizer: -0.1; L major viab: -5.6; Rad51 HR inh: 5.1; PKD1 inh: 2.3

What do the screens show for `O=C(N/N=C1\CCCc2ccccc21)c1ccccc1[N+](=O)[O-]`?
Arbovirus inh: 5.4; CHOP inhibitor: 16.6; Wee1 stabilizer: -0.5; L major viab: 99.8*; Rad51 HR inh: -1.1; PKD1 inh: -3.2

What do the screens show for `CCOC(=O)c1oc2ccc(S(=O)(=O)n3nc(-c4ccc(Cl)cc4)cc3N)cc2c1C`?
Arbovirus inh: -12.4; CHOP inhibitor: 34.3; Wee1 stabilizer: 2.4; L major viab: 98.2*; Rad51 HR inh: -4.4; PKD1 inh: -1.7

Results for Cc1ccc(C)c(S(=O)(=O)N2CCCOC2CNC(=O)C(=O)NCCCn2ccnc2)c1 (stereo unspecified) ?
Arbovirus inh: -9.6; CHOP inhibitor: 23.6; Wee1 stabilizer: -2.1; L major viab: -2.9; Rad51 HR inh: -3.6; PKD1 inh: -10.2

How did Cc1oc2c(c(=O)c1C)C(=O)CC(c1ccccc1)C2 (stereo unspecified) do in these assays?
Arbovirus inh: 11.8; CHOP inhibitor: 27.3; Wee1 stabilizer: -1.5; L major viab: -8.6; Rad51 HR inh: -4.1; PKD1 inh: -12.5

What do the screens show for `Cn1ccc(C(=O)NC(=S)N2CCSCC2)n1`?
CHOP inhibitor: 3.3; Wee1 stabilizer: 0.7; Rad51 HR inh: 16.7

Results for N#Cc1ncc(-c2ccc3c(c2)OCCOCCOCCOCCO3)nc1C#N ?
Arbovirus inh: -4.2; CHOP inhibitor: -66.0; Wee1 stabilizer: -1.2; L major viab: 22.2; Rad51 HR inh: -1.0; PKD1 inh: -15.2

How did Cc1ccc(S(=O)(=O)NCc2c(-c3ccccc3)c3cc(Cl)ccc3[nH]c2=O)cc1 do in these assays?
Arbovirus inh: -3.9; CHOP inhibitor: 103.3*; Wee1 stabilizer: -1.4; L major viab: 1.8; Rad51 HR inh: 0.4; PKD1 inh: 6.3
